The target of data set [1] is insulin receptor (IR) (Homo sapiens, UniProt P06213). The data set is described as follows: IR affinity relative to HI. The class given is binding.
Data set [2] deals with protein kinase B (AKT). Briefly: Phospho-AKT in CHO-hIR cells. The data set is classed as cell-based, Chinese Hamster. The conditions noted are these: read-out: EC50 (nM) Mean (95% CI), Phospho-AKT in CHO-hIR cells; HSA 0.1%, n=3.
The test system of data set [3] is extracellular-regulated kinase (ERK). Briefly: Phospho-ERK in CHO-hIR cells. The class given is cell-based, Chinese Hamster. The conditions noted are these: HSA 0.1%, n=3; for EC50: read-out: EC50 (nM) Mean (95% CI), Phospho-ERK in CHO-hIR cells.
Data set [4] concerns rat hepatocytes. Briefly: Glycogen accumulation in rat hepatocytes. The class given is cell-based. The conditions noted are these: for EC50: read-out: EC50 (nM) Mean (95% CI), Glycogen accumulation in rat hepatocytes, n=7, geometric mean. An outline of the steps:
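Hepatocytes are isolated from rat by two-step collagenase perfusion. […] Determine cellular glycogen as glucose released after amyloglucosidase digestion.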

Data set [5] concerns MCF-7 cells. Briefly: DNA synthesis. The data set is classed as cell-based, human. As to conditions: HSA 0%, n=4.
In data set [6] the target is Human IR-B (Homo sapiens, UniProt P06213). The data set is described as follows: Human IR-B binding, competition scintillation proximity assay. The conditions noted are these: n=3.
For data set [7], the system named is MCF-7 cells. The data set is described as follows: Glycogen synthesis in human MCF-7 cells. The class given is cell-based. The conditions noted are these: HSA 0%, n=5. An outline of the steps: (§1)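 L6-hIR cells are a rat skeletal myoblast L6 line stably transfected with the A isoform of human IR. MCF-7 is a human mammary adenocarcinoma line.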
Data set [8] deals with L6-hIR cells. The data set is described as follows: DNA synthesis. The conditions noted are these: HSA 0%, n=5. The class given is cell-based, rat.
In data set [9] the test system is COLO-205 cells. Briefly: DNA synthesis. The class given is cell-based, human. The conditions noted are these: HSA 0%, n=3.
Data set [10] concerns L6-hIR cells. Briefly: Glycogen synthesis in rat L6-hIR cells. The data set is classed as cell-based. The conditions noted are these: HSA 0.1%, n=4. The procedure, abridged:
as §1

For data set [11], the system named is primary rat adipocytes. The data set is described as follows: Lipogenesis in rat adipocytes. The data set is classed as cell-based. The conditions noted are these: HSA 0.1%, n=4.
A short description of data set [12]: Clinical pharmacology trial: pharmacokinetics, total serum insulin icodec. The class given is in vivo, human. An outline of the steps: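 Randomized, double-blind, double-dummy, active-controlled, multiple-dose escalation trial in adults aged 18–64 with type 2 diabetes on insulin (HbA1c ≤9.0%). Participants received once-weekly s.c. thigh injections at 12, 20 or 24 nmol/kg (one dose per cohort) for 5 weeks, at ~20:00. Total serum test compound (free plus albumin-bound) was measured by a specific assay at prespecified times, from predose to 36 days after the last dose.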

Data set [13] concerns individuals with type 2 diabetes. The data set is described as follows: Clinical pharmacology trial: safety assessments. The class given is in vivo, human. An outline of the steps: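 Dose-escalation trial in type 2 diabetes. Three sequential cohorts received once-weekly s.c. thigh injections at 12, 20 or 24 nmol/kg with once-daily placebo for 5 weeks. Safety covered adverse events, hypoglycemic episodes, injection site reactions, vital signs, physical examination, clinical laboratory tests and ECG. An internal safety group reviewed blinded interim data before each escalation.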

The target of data set [14] is Human IGF-1R (Homo sapiens, UniProt P08069). Briefly: Human IGF-1R binding, competition scintillation proximity assay. The conditions noted are these: HSA 0%, n=4.
Data set [15] concerns HMEC cells. Briefly: DNA synthesis. As to conditions: HSA 0%, n=7. The class given is cell-based, human.
Data set [16] deals with human insulin receptors (hIRs) (Homo sapiens, UniProt P06213). Briefly: IR phosphorylation in CHO-hIR cells. The class given is cell-based.
The target of data set [17] is Human IR-A (Homo sapiens, UniProt P06213). Briefly: Human IR-A binding, competition scintillation proximity assay. As to conditions: n=3.

Bounds are passed on as bounds.

Chain of Human IGF-1R (P08069 31-736 limits assumed): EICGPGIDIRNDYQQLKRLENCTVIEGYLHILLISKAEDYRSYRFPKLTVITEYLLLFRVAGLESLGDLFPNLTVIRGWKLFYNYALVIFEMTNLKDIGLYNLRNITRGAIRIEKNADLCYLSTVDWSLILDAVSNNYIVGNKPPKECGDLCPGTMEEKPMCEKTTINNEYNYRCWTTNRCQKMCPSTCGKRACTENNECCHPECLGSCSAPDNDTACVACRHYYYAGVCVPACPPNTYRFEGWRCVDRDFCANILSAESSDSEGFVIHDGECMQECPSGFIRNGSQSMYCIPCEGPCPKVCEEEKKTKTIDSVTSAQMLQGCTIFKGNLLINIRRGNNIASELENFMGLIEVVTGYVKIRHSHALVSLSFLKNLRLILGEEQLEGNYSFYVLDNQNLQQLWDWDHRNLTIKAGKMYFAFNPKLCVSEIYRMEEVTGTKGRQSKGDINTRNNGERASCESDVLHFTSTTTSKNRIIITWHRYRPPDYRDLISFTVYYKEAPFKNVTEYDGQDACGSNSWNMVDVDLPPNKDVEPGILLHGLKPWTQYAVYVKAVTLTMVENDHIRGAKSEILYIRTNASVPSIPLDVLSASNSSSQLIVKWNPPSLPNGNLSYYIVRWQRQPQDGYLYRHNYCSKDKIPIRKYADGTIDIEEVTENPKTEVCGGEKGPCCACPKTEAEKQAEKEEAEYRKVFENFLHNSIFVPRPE
Chain of Human IGF-1R (P08069 741-1367 partner limits assumed): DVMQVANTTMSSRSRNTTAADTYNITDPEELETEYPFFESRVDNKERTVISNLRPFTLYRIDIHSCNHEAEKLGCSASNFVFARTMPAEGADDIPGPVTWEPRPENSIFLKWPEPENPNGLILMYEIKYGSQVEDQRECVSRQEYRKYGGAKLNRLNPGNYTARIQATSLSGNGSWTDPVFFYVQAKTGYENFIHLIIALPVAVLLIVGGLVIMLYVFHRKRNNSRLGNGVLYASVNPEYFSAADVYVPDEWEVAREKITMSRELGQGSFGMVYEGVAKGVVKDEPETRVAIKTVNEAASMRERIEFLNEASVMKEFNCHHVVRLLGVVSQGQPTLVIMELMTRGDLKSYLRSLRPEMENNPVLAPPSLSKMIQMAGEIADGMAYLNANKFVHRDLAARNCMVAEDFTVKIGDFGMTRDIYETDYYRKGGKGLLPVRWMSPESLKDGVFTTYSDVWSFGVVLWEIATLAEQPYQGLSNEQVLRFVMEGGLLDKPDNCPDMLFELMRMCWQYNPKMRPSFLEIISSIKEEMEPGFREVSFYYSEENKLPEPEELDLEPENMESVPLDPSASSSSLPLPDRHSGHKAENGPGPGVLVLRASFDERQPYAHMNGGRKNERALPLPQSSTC

Take “B16H: individual amino acid substitution TyrB16His in human insulin”: the “IR affinity relative to HI” value in data set [1] (relative to HI) is 22%.
With “desB30: human insulin with the threonine in position B30 deleted”, the “influence on the IR affinity” value in data set [1] (deletion of threonine in position B30 of HI) is on record as “no influence”.
Turning to human insulin [reference compound], the EC50 in data set [2] was determined as 0.15 nM; in [3] it was 1.02 nM; in data set [4] (HSA 0%) it was 0.28 nM.
Turning to insulin icodec, the “EC50 (%) Insulin icodec relative to human insulin Mean (95% CI), DNA synthesis in human MCF-7 cells” value in data set [5] turned out to be 0.5%. For the same substance, the “IC50 (%) Insulin icodec relative to human insulin Mean (95% CI), Human IR-B binding” value in data set [6] (HSA 0%) is given as 0.78%; in [6] (HSA 1.5%), 0.03%. Also, in data set [7], the “EC50 (%) Insulin icodec relative to human insulin Mean (95% CI), Glycogen synthesis in human MCF-7 cells” value is listed as 0.26%. Besides, the EC50 was 245 nM in data set [2], 271 nM in data set [3] and 6.4 nM in [4] (HSA 0%). Also, the “EC50 (%) Insulin icodec relative to human insulin Mean (95% CI), DNA synthesis in rat L6-hIR cells” value in data set [8] was determined as 0.6%. Further, the “EC50 (%) Insulin icodec relative to human insulin Mean (95% CI), DNA synthesis in human COLO-205 cells” value in data set [9] was determined as 2.0%. Also, in data set [10], the “EC50 (%) Insulin icodec relative to human insulin Mean (95% CI), Glycogen synthesis in rat L6-hIR cells” value came to 0.52%. Moreover, in data set [11], the “EC50 (%) Insulin icodec relative to human insulin Mean (95% CI), Lipogenesis in rat adipocytes” value stood at 0.029%. Further, the “time to maximum concentration (median tmax)” value in [12] (type 2 diabetes, once-weekly s.c. dosing) amounted to 16 h. The “maximum serum concentration at steady state” value in data set [12] (week 5 of once-weekly dosing) was less than 500 nmol/L. For the same substance, the “EC50 (%) Insulin icodec relative to human insulin Mean (95% CI), Phospho-ERK in CHO-hIR cells” value in data set [3] is 0.39%. For the same substance, the “EC50 (%) Insulin icodec relative to human insulin Mean (95% CI), Glycogen accumulation in rat hepatocytes” value was found to be 4.3% in [4] (HSA 0%, n=7) and 0.24% in data set [4] (HSA 0.1%, n=8). Moreover, the “adverse events, number of events” value in [13] (12 nmol/kg once weekly, n=13) was found to be 33 events; in data set [13] (20 nmol/kg once weekly, n=13) it was 19 events; in data set [13] (24 nmol/kg once weekly, n=12) it was 23 events. For the same substance, the “adverse events, number of individuals with events” value in data set [13] (12 nmol/kg once weekly, n=13) turned out to be 13 individuals; in [13] (20 nmol/kg once weekly, n=13), 9 individuals; in data set [13] (24 nmol/kg once weekly, n=12) it was 9 individuals. Further, in [13] (12, 20, 24 nmol/kg once weekly for 5 weeks), the “serious or severe adverse events, severe hypoglycemic episodes, injection site reactions or clinically significant findings in vital signs, physical examination, clinical laboratory assessments or ECG” value is “No serious or severe adverse events”. Moreover, in data set [13] (12, 20, 24 nmol/kg once weekly for 5 weeks, type 2 diabetes), the tolerability result is listed as “well tolerated”. Moreover, the “IC50 (%) Insulin icodec relative to human insulin Mean (95% CI), Human IGF-1R binding” value in data set [14] came out at 0.14%. In [15], the “EC50 (%) Insulin icodec relative to human insulin Mean (95% CI), DNA synthesis in human HMEC cells” value is given as 0.2%. In addition, the “agonism at IRs (activation of IRs and downstream AKT and ERK)” value in data set [16] (CHO-hIR cells, 0.1% HSA, in a similar manner as HI) was “full agonist”. In data set [16] (HSA 0.1%, n=3), the “EC50 (%) Insulin icodec relative to human insulin Mean (95% CI), IR phosphorylation in CHO-hIR cells” value worked out at 0.21%. For the same substance, the “IC50 (%) Insulin icodec relative to human insulin Mean (95% CI), Human IR-A binding” value was found to be 0.50% in data set [17] (HSA 0%) and 0.03% in data set [17] (HSA 1.5%).

The record behind these values is paper PMC8378355 (BMJ Open Diabetes Research & Care, 2021).
